GSK3beta inhib – human GSK3beta kinase inhibition. P49841. GST-GSK3beta kinase, ADP-Glo luminescence, 60 min; stronger effect = lower value. activity score (negative = inhibition), % at 10 µM. actives 0.038% (n = 300,000). AID 2097;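 active = more than half of replicate wells score below -50%, meaning over 50% inhibition versus plate controls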
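Test system: GST-fused GSK3beta enzyme, cell-free | Quantity: 1.6 ng GST-GSK3beta enzyme per well | Reagent: 25 µM ATP with peptide substrate | Schedule: 60 min enzyme reaction, room temperature | Signal: Luminescent ADP-Glo measurement of ADP formed | Read-out basis: Score relative to plate controls | Control set: DMSO and 20 µM GW8510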
CDK5 p35 inh – blocks human CDK5/p35 kinase activity. Recombinant CDK5/p35, ADP-Glo luminescence, 60 min. Q00535+Q15078. inhibition, % at 10 µM. actives 0.01% (n = 330,000);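 active = highest replicate inhibition of at least 50% and at least 75% of replicates reaching 50%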
STK33 inh – inhibitors of human STK33 kinase | actives 0.073% (n = 320,000) | Q9BYT3 | AID 2661 | purified STK33, MBP phosphorylation, ADP-Glo luminescence | inhibition, % at 10 µM;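 active = inhibition at or above 25%, using the most active replicate where run in duplicate; inactive = inhibition below 25%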
Target sequence (Q9BYT3 whole entry, looked up): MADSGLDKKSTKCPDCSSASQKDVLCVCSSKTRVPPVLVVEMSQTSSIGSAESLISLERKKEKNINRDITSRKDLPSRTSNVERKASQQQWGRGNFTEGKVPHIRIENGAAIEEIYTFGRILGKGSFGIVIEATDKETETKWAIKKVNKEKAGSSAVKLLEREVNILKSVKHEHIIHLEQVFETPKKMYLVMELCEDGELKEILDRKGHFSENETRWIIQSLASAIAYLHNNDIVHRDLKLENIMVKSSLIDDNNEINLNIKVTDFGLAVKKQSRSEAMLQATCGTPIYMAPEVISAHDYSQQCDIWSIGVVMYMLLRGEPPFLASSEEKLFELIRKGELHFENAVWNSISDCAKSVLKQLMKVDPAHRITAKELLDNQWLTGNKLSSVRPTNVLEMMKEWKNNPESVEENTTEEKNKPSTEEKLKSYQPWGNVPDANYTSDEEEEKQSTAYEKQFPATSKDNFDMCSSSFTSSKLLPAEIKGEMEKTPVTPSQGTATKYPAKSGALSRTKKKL
GSK3 alpha inh – human GSK-3 alpha kinase inhibition; P49840; ADP-Glo luminescence, 60 min; inhibition, % at 10 µM; actives 0.1% (n = 320,000);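 active = more than half of replicates show inhibition above 20%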;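 also: GST-tagged GSK-3 alpha with peptide substrate and 25 µM ATP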
Dyrk1A ADPGlo – Dyrk1A (rat) kinase inhibition; ADP-Glo luminescence, NFATc1 peptide; inhibition, % at 12.5 µM; actives 0.43% (n = 310,000); AID 504441; in the data active = inhibition above about 50%
Dyrk1A artifact – ADP-Glo luciferase interference, Dyrk1A counter-screen; shares compounds with Dyrk1A ADPGlo; ADP-Glo luciferase artifact assay, no Dyrk1A, luminescence; AC50, µM (titrated, usually from 12 µM); 1,300 tested, under 10 active; AID 588348;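 active = fitted half-maximal dose AC50 no more than ten times the top valid tested dose, with luminescence dropping as dose rises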
A number is an active result; 0 = inactive; - = no result shown. This is one part of a sample in which hits are shown more often than they occur.

SMILES	GSK3beta inhib	CDK5 p35 inh	STK33 inh	GSK3 alpha inh	Dyrk1A ADPGlo	others
COc1ccc(C(=O)N(Cc2nc(-c3ccc(C)cc3)no2)C(C)C)cc1OC	0	0	0	0	61.1	Dyrk1A artifact=0
O=C(COC(=O)CCCc1c[nH]c2ccccc12)Nc1ccc2c(c1)OCO2	0	0	0	0	0
O=c1cc(-c2ccc(O)c(O)c2)oc2cc(O)cc(O)c12	0	0	0	0	91
O=c1ccc2cc3c([nH]c4ccc(Br)cc43)oc-2c1O	0	0	39	0	71
COc1ccc(O)c(-c2cc(-c3cccs3)[nH]n2)c1	0	0	0	0	69.7	Dyrk1A artifact=0
CC1CCCCC12NC(=O)N(CC(=O)Nc1sc3c(c1C(N)=O)CCC3)C2=O (stereo not drawn)	0	0	0	58	0
N#CC(C#N)=Cc1c[nH]c(=O)c(C#N)c1Nc1ccccc1	0	-	0	74	-
CN(C)CCNc1ccc(CO)c2oc3ccc(O)cc3c(=O)c12	-	0	-	-	52.4	Dyrk1A artifact=0
O=C(c1ccc(Cl)c(F)c1F)N1CCCC1	0	0	0	0	0
CC(Nc1nc(-c2cccnc2)nc2ccccc12)c1ccc(F)cc1 (stereo not drawn)	0	0	0	0	62	Dyrk1A artifact=0
Cc1nnc2c3ccccc3c(-c3cccs3)nn12	0	0	-	-	60	Dyrk1A artifact=0
O=C(COC(=O)c1cc(S(=O)(=O)N2CCOCC2)ccc1F)Nc1ccc(Cl)cn1	-	0	0	51	-
COc1ccc(CC(=O)OCC(=O)N2CCN(S(=O)(=O)c3ccc(C)cc3C)CC2)cc1	-	0	0	0	0
C#CCOCCOCCOCCNc1nc(N2CCN(C(=O)CCCCCCCCCCNC(=O)[C@H]([C@@H](C)CC)n3cc(CCCCN=C(N)N)nn3)CC2)nc(N2CCN(C(=O)CCCCCCCCCCNC(=O)[C@H]([C@@H](C)CC)n3cc(CCCCN=C(N)N)nn3)CC2)n1	-	-	31	0	-
NC1=NC(=O)C(=Cc2ccccc2)S1	-	0	-	-	0
CC1(C)C=Cc2cc3ccc(=O)oc3cc2O1	0	0	0	0	59	Dyrk1A artifact=0
O=C(Nc1ccc(F)cc1)C(=O)c1c(O)[nH]c2ccc([N+](=O)[O-])cc12	0	0	0	0	56.5	Dyrk1A artifact=0
O=S(=O)(Nc1cccc(-n2cnnn2)c1)c1ccc(F)cc1	-	0	-	-	0
CCN(CC)CCNc1ccc(C)c2sc3ccc(O)cc3c(=O)c12	-	0	-	-	0
COc1cccc(-c2nnc3n2N=C(c2cc(OC)ccc2OC)CS3)c1	0	0	0	0	0
CC(=O)Nc1ccc(S(=O)(=O)NCCC(=O)OCC(=O)c2ccc(F)c(F)c2)cc1	0	0	0	0	0
C=CCNc1nc(N)c([N+](=O)[O-])c(NCCO)n1	0	0	0	0	0
COc1cccc(OCCOc2ccc(/C=C3/SC(=S)NC3=O)cc2)c1	0	0	0	0	0
Cc1cc(C)nc(Nc2n[nH]c(COc3cccc4ccccc34)n2)n1	0	0	-	-	0
Cc1[nH]nc2c1C(c1cccs1)C1=C(CCCC1=O)N2 (stereo not drawn)	-50	0	0	70	0
SMILES	GSK3beta inhib	CDK5 p35 inh	STK33 inh	GSK3 alpha inh	Dyrk1A ADPGlo	others
Cc1cccc(NC(=O)CC2S/C(=N/c3nccs3)N(C)C2=O)c1 (stereo not drawn)	0	0	0	0	0
COCCNc1nc(N)c([N+](=O)[O-])c(NC2CCCCC2)n1	0	0	0	61	0
Cc1ccccc1OCc1nnc(SCc2cc(=O)[nH]c3ccccc23)o1	0	0	0	0	0
COc1ccc(-c2cc(=O)[nH]c(=O)[nH]2)cc1	0	0	0	0	0
CCC[C@H](CN[C@@H](CNC)[C@H](C)CC)NCCc1cc(C(F)(F)F)cc(C(F)(F)F)c1	0	0	0	0	0
Cc1ccc(NCC(=O)N=Nc2c(O)[nH]c3ccc([N+](=O)[O-])cc23)cc1	0	-	0	0	-
O=C1C=C(c2ccc3c(c2)OCO3)CCC1	0	0	0	0	66.1	Dyrk1A artifact=0
COc1ccc(CNC(=O)CCCn2c(SCC#N)nc3cc4c(cc3c2=O)OCO4)cc1	-	0	0	0	0
CC(C)(C)N=Cc1c(O)ccc2oc3c(c12)CCCC3	0	0	0	0	0
OC1CCN(c2ncnc3nc[nH]c23)CC1	0	0	0	0	0
O=C(OCCc1cc2ccccc2c(=O)o1)c1cccs1	-	0	0	0	0
COc1ccc(C=C2SC(=S)NC2=O)cc1	-	0	-	-	76.3	Dyrk1A artifact=0
Cc1ccnc(Nc2nc(-c3ccc(O)c(O)c3)cs2)c1	-	0	0	0	54.1	Dyrk1A artifact=0
COc1ccc(O)c(-c2cc(-c3ccccc3Cl)[nH]n2)c1	0	0	0	0	53.3	Dyrk1A artifact=0
COc1cccc(/C=C2\Oc3ccc(O)cc3C2=O)c1O	0	0	0	0	50.1	Dyrk1A artifact=0
O=c1c2ccccc2oc2ccc(NCCCN3CCOCC3)cc12	0	0	50	0	0
COc1ccc(OC)c(Nc2nc(N)c([N+](=O)[O-])c(NC3CCCCC3)n2)c1	0	0	0	0	0
O=C(O)c1ccc(-c2ccc(/C=N/Nc3ccc([N+](=O)[O-])cc3)o2)cc1	0	0	0	0	0
COC(=O)c1ccc2c(c1)C(=O)/C(=C/c1ccc(O)cc1)O2	0	0	0	0	0
COc1cccc(-c2nnc3n2N=C(C(C)(C)C)CS3)c1	0	0	0	-	79.3	Dyrk1A artifact=0
COc1ccc(-c2cc(=O)c3c(O)cc(O)cc3o2)cc1	-	0	0	0	0
CCCCCC1CC(CC(C)C(=O)Nc2nncs2)C(=O)O1 (stereo not drawn)	0	0	0	0	56.6	Dyrk1A artifact=0
COc1ccc2[nH]c(C(=O)O)c(CCN3C(=O)c4ccc(C(=O)O)cc4C3=O)c2c1	0	0	0	0	0
CCOC(=O)CSC1=NC(=O)/C(=C/c2ccc(OC)cc2)S1	0	0	0	0	70.9	Dyrk1A artifact=0
O=C(N1CCCCC1)N1CCC(c2nc3ccccc3[nH]2)CC1	0	0	0	0	0
SMILES	GSK3beta inhib	CDK5 p35 inh	STK33 inh	GSK3 alpha inh	Dyrk1A ADPGlo	others
COc1ccc2nc(C)c3c(c2c1)OC(C(C)(Cl)Br)C3 (stereo not drawn)	0	0	0	0	79.1	Dyrk1A artifact=0
COc1ccc(-c2cc(=O)[nH][nH]2)cc1	0	0	0	0	62.8	Dyrk1A artifact=0
COC(=O)[C@]1(C)N[C@H](c2ccc(-c3cccc(Cl)c3)cc2)[C@@H]2C(=O)N(C)C(=O)[C@@H]21	-	0	0	0	0
O=c1c2c3c(sc2n2c(=S)[nH]nc2n1-c1ccccc1)CCC3	0	0	0	0	54.6	Dyrk1A artifact=0
COc1cccc(C(=O)c2sc(NC(C)C)nc2N)c1	-93.3	55.2	0	93.7	53.2	Dyrk1A artifact=0
Cc1c(C(=O)N2CCOCC2)sc(NC(=O)C(C)C)c1C#N	0	0	0	0	0

Source: PubChem BioAssay (Broad Institute)
